Experimental data: ChEMBL document CHEMBL4616681, “Discovery of 3-Pyridyl Isoindolin-1-one Derivatives as Potent, Selective, and Orally Active Aldosterone Synthase (CYP11B2) Inhibitors” (J Med Chem, 2020)

Tests used:
[1] = target: T1, Cytochrome P450 11B2, mitochondrial (Homo sapiens, UniProt P19099); experiment: Inhibition of human CYP11B2 expressed in human renal leiomyoblastoma cells harboring FDXR/FDX using 1-deoxycorticosterone as substrate by HTRF assay; assay type: cell-based
T1 sequence (P19099 whole entry): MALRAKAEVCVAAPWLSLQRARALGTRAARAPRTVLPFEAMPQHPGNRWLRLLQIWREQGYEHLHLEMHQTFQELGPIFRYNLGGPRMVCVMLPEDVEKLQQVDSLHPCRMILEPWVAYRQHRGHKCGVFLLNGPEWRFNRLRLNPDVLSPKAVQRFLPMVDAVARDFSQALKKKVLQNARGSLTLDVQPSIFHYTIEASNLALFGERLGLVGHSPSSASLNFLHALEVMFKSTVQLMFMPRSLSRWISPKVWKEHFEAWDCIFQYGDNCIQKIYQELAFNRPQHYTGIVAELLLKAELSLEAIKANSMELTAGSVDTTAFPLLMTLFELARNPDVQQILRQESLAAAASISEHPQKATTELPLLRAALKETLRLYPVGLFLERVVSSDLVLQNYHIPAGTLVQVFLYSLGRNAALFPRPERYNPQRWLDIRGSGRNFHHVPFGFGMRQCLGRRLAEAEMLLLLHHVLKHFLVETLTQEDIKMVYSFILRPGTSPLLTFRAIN
Outline: (§1)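 Cells with endogenous FDXR/FDX and no detectable CYP11B activity, stably transfected (CMV promoter, neomycin selection, G-418 400 µg/mL) with CYP11B1 or CYP11B2 of the named species. Assayed in DMEM/F12 with 2.5% charcoal-treated FCS. Substrate 1 µM 11-deoxycorticosterone (B2) or 11-deoxycortisol (B1), 16 hr. Aldosterone or cortisol in supernatant measured by HTRF. IC50 from 4-parameter MMF fit; selectivity factor is the B1/B2 IC50 ratio.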

[2] = target: T2, Cytochrome P450 11B1, mitochondrial (Homo sapiens, UniProt P15538); experiment: Inhibition of human CYP11B1 expressed in human renal leiomyoblastoma cells harboring FDXR/FDX using 1-deoxycortisol as substrate by HTRF assay; assay type: ADME, cell-based; outline: as §1
T2 sequence (P15538 whole entry): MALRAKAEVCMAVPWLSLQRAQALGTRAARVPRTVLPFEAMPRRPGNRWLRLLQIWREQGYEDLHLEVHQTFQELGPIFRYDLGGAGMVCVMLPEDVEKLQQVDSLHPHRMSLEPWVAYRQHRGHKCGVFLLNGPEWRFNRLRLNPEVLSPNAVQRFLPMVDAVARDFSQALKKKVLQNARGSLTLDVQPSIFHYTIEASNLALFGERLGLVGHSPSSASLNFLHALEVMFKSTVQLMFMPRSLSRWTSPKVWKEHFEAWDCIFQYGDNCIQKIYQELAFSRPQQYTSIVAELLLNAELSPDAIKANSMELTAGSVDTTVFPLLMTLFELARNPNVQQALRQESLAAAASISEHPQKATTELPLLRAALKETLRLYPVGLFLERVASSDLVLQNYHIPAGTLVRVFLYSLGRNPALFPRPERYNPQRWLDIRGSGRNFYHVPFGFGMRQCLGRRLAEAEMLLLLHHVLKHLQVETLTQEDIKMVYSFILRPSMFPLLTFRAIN

[3] = Selectivity ratio of IC50 for human CYP11B1 expressed in human renal leiomyoblastoma cells harboring FDXR/FDX to IC50 for human CYP11B2 expressed in human renal leiomyoblastoma cells harboring FDXR/FDX; assay type: cell-based; outline: as §1
[4] = Intrinsic clearance in human liver microsomes preincubated for 10 mins followed by NADPH regenerating system addition and measured up to 30 mins by LC/MS-MS analysis; assay type: ADME, Microsome; details: read-out: CLH
Outline: (§2)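 Liver microsomes at 0.5 mg protein/mL in 100 mM potassium phosphate, pH 7.4. Compound preincubated 10 min at 37 °C. Intrinsic clearance scaled using the well-stirred liver model.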

[5] = Intrinsic clearance in mouse liver microsomes preincubated for 10 mins followed by NADPH regenerating system addition and measured up to 30 mins by LC/MS-MS analysis; assay type: ADME, Microsome; outline: as §2
[6] = Inhibition of cynomolgus monkey CYP11B2 expressed in human G401 cells using 1-deoxycorticosterone as substrate by HTRF assay; assay type: cell-based, Macaca fascicularis; details: g-401; outline: as §1
[7] = Selectivity ratio of IC50 for cynomolgus monkey CYP11B1 expressed in human G401 cells to IC50 for cynomolgus monkey CYP11B2 expressed in human G401 cells; assay type: cell-based; outline: as §1
[8] = Intrinsic clearance in rat liver microsomes preincubated for 10 mins followed by NADPH regenerating system addition and measured up to 30 mins by LC/MS-MS analysis; assay type: ADME, Microsome; outline: as §2

Structure (SMILES)	IC50 [1] [nM]	IC50 [2] [nM]	Ratio IC50 [3]	predicted hepatic clearance [4] [mL/min/kg]	predicted hepatic clearance (CLH) [5] [mL/min/kg]	IC50 [6] [nM]	Ratio IC50 [7]	predicted hepatic clearance (CLH) [8] [mL/min/kg]
CN(C(=O)c1ccc(Cl)cc1F)c1cccnc1	> 3000	> 3000	–	–	–	–	–	–
CCC1c2cc(Cl)ccc2C(=O)N1c1cccnc1 (stereo not given)	121	3340	28	6.6	65.9	–	–	–
CC(=O)N1CC[C@@H](Oc2cncc(N3C(=O)c4ccc(Cl)cc4C3(C)C)c2)C1	11	–	113	–	–	7	643	–
O=C(Nc1cccnc1)c1ccc(Cl)cc1	420	> 3000	> 7	–	–	–	–	–
CC(=O)NCc1cncc(N2C(=O)c3ccc(Cl)cc3C2(C)C)c1	59	–	47	–	–	14	333	–
CCC(=O)NCc1cncc(N2C(=O)c3ccc(Cl)cc3C2(C)C)c1	282	–	28	–	–	–	–	–
CS(=O)(=O)N[C@@H]1CCCc2c1cncc2N1Cc2cc(Cl)ccc2C1=O	998	9350	9	< 3.5	< 20.2	–	–	–
CN(C(=O)c1ccc(C#N)cc1)c1cccnc1	> 3000	> 3000	–	–	–	–	–	–
CCC(=O)N[C@@H]1CCCc2c1cncc2N1C(=O)c2ccc(Cl)cc2[C@@H]1C	6	414	69	< 3.5	< 20.2	–	–	–
CCS(=O)(=O)N[C@@H]1CCCc2c1cncc2N1Cc2cc(Cl)ccc2C1=O	40	1790	45	< 3.5	27	–	–	–
CC1(C)c2cc(Cl)ccc2C(=O)N1c1cncc(CNS(C)(=O)=O)c1	33	–	49	–	–	10	179	–
Cc1ccncc1C(=O)N1CC2(C1)CN(c1cncc(N3C(=O)c4ccc(Cl)cc4C3(C)C)c1)C2	14	–	1870	–	–	–	–	–
CCC(=O)N[C@@H]1CCCc2c1cncc2N1CCc2cc(Cl)ccc2C1=O	119	3330	–	< 3.5	–	–	–	< 20.2
CCC(=O)N[C@@H]1CCCc2c1cncc2N1C(=O)c2ccc(Cl)cc2[C@H]1C	66	9410	143	< 3.5	45.6	–	–	–
CC(=O)N1CC[C@H](Oc2cncc(N3C(=O)c4ccc(Cl)cc4C3(C)C)c2)C1	7	–	81	–	–	5	193	–
CC[C@H]1c2cc(Cl)ccc2C(=O)N1c1cncc2c1CCC[C@H]2NC(C)=O	97	3630	37	< 3.5	< 20.2	–	–	–
C[C@@H](NS(C)(=O)=O)c1cncc(N2C(=O)c3ccc(Cl)cc3C2(C)C)c1	8	–	71	–	–	4	93	–
CC(=O)N[C@H]1CCCc2c1cncc2N1Cc2cc(Cl)ccc2C1=O	5140	39600	8	–	–	–	–	–
CC[C@@H]1c2cc(Cl)ccc2C(=O)N1c1cncc2c1CCC[C@H]2NC(C)=O	7	334	48	< 3.5	< 20.2	–	–	–
CC(=O)N[C@@H]1CCCc2c1cncc2N1C(=O)c2ccc(Cl)cc2[C@@H]1C1CC1	354	> 30000	> 85	–	–	–	–	–
O=C1c2ccc(Cl)cc2C(Cc2ccccc2)N1c1cccnc1 (stereo not given)	1070	214	0.2	–	–	–	–	–
CC(=O)N1CC2(C1)CN(c1cncc(N3C(=O)c4ccc(Cl)cc4C3(C)C)c1)C2	23	–	640	–	–	–	–	3.71

Structure (SMILES)	IC50 [1] [nM]	IC50 [2] [nM]	Ratio IC50 [3]	predicted hepatic clearance [4] [mL/min/kg]	predicted hepatic clearance (CLH) [5] [mL/min/kg]	IC50 [6] [nM]	Ratio IC50 [7]	predicted hepatic clearance (CLH) [8] [mL/min/kg]
CCC(=O)N[C@@H]1CCCc2c1cncc2N1C(=O)c2ccc(Cl)cc2[C@H]1CC	90	10200	114	< 3.5	44.9	–	–	–
CC(=O)N[C@@H]1CCCc2c1cncc2N1Cc2cc(Cl)ccc2C1=O	44	2330	53	< 3.5	< 20.2	–	–	–
CC(=O)N[C@@H]1CCCc2c1cncc2N1C(=O)c2ccc(Cl)cc2[C@H]1C	130	5140	40	< 3.5	43.5	–	–	–
CC(=O)N1CCC(Oc2cncc(N3C(=O)c4ccc(Cl)cc4C3(C)C)c2)CC1	4	–	61	–	–	2	225	–
Cc1cccnc1C(=O)NCc1cncc(N2C(=O)c3ccc(Cl)cc3C2(C)C)c1	9	–	89	–	–	–	191	–
Cc1ccc(C(=O)Nc2cccnc2)cc1	> 3000	> 3000	–	–	–	–	–	–
CCC(=O)N[C@@H]1CCCc2c1cncc2N1C(=O)c2ccc(Cl)cc2[C@@H]1CC	12	345	29	< 3.5	< 20.2	–	–	–
CC(=O)N[C@@H]1CCCc2c1cncc2N1C(=O)c2ccc(Cl)cc2[C@H]1C1CC1	100	22800	228	–	–	–	–	–
O=C(Nc1cccnc1)c1ccccc1Cl	967	> 3000	> 3	–	–	–	–	–
O=C1c2ccc(Cl)cc2C(C2CC2)N1c1cccnc1 (stereo not given)	161	32500	202	9.4	–	–	–	–
CC1c2cc(Cl)ccc2C(=O)N1c1cccnc1 (stereo not given)	123	1250	10	12.2	66.5	–	–	–
CC(=O)N1CCC(c2cncc(N3C(=O)c4ccc(Cl)cc4C3(C)C)c2)CC1	5	–	77	–	–	2	466	–
O=C(Nc1cccnc1)c1ccc(Cl)cc1F	297	> 3000	> 10	–	–	–	–	–
O=C1c2ccccc2CN1c1cccnc1	1120	> 3000	> 3	–	–	–	–	–
CCS(=O)(=O)NCc1cncc(N2C(=O)c3ccc(Cl)cc3C2(C)C)c1	92	–	31	–	–	–	–	–
Cc1cc(Cl)ccc1C(=O)Nc1cccnc1	277	> 3000	> 11	–	–	–	–	–
CC1(C)c2cc(Cl)ccc2C(=O)N1c1cccnc1	108	4280	40	< 3.5	25	–	–	–
N#Cc1ccc(C(=O)Nc2cccnc2)cc1	454	> 3000	> 7	–	–	–	–	–
Cc1cc(Cl)ccc1C(=O)N(C)c1cccnc1	> 3000	> 3000	–	–	–	–	–	–
O=C1c2ccc(Cl)cc2C2(CC2)N1c1cccnc1	120	4450	37	3.5	–	–	–	–
O=C1c2cc(F)c(Cl)cc2CCN1c1cccnc1	104	3540	34	< 3.5	30.9	–	–	–
CC(=O)N[C@@H]1CCCc2c1cncc2N1C(=O)c2ccc(Cl)cc2[C@@H]1C	4	81	20	< 3.5	< 20.2	–	–	–
